Laboratory results reported in ChEMBL document CHEMBL4373680, “Small antibacterial molecules highly active against drug-resistant Staphylococcus aureus” (Medchemcomm, 2019).

Tests used:
[1] = Selectivity index, ratio of HC50 for human erythrocytes to MIC for methicillin-resistant Staphylococcus aureus ATCC 33591; type: toxicity; conditions: read-out: Selectivity Index
[2] = Ratio of EC50 for dog MDCK cells to MIC for vancomycin-resistant Staphylococcus aureus clinical isolate 2; type: toxicity
[3] = tested on: Klebsiella pneumoniae; test: Antibacterial activity against Klebsiella pneumoniae ATCC 700603 after 24 hrs by tecan plate reader analysis; type: functional; conditions: Klebsiella pneumoniae, 700603, 24 h
Summary of the method: (§1)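 Broth microdilution MIC. Glycerol stocks grown on MacConkey agar 24 h at 37 °C, then a single colony in nutrient broth 6 h to mid-log (~10⁸ CFU/mL). Cells diluted to 10⁵ CFU/mL in Mueller Hinton broth and added to two-fold compound dilutions. Incubated 24 h at 37 °C, OD600 read. Triplicate wells, experiment run twice.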

[4] = tested on: Staphylococcus aureus; test: Antibacterial activity against methicillin-resistant Staphylococcus aureus R3545 clinical isolate after 24 hrs by tecan plate reader analysis; type: functional; conditions: R3545, 24 h
Summary of the method: (§2)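 Colony grown 24 h on NB agar at 37 °C, then 6 h in nutrient broth to mid-log (10⁸ CFU/mL by drop plating), diluted to 10⁵ CFU/mL in Mueller Hinton broth; added 9:1 to two-fold serial compound dilutions in MHB. Incubated 24 h, 37 °C; OD600 read. Triplicate per concentration, experiment run twice; MIC taken from the range of triplicate OD values.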

[5] = Hemolytic activity in human erythrocytes after 1 hr; type: ADME, cell-based, Erythrocyte
Summary of the method: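 Heparinized donor blood. Erythrocytes washed three times in PBS and resuspended to 5 vol%, then mixed 3:1 with compound serially diluted in water. Incubated 1 h at 37 °C and centrifuged. Supernatant A540 read; % hemolysis relative to water and 0.1 vol% Triton-X controls.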

[6] = Ratio of EC50 for human A549 cells to MIC for vancomycin-resistant Staphylococcus aureus clinical isolate 2; type: toxicity
[7] = tested on: A549; test: Cytotoxicity against human A549 cells after 24 hrs by alamar blue assay; type: cell-based; conditions: A549, 24 h
Summary of the method: (§3)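 About 10⁴ cells/well in DMEM with 10% FBS. Medium replaced with two-fold compound dilutions and incubated 24 h at 37 °C, 5% CO₂. Alamar Blue added for a further 4 h, absorbance 570 nm (600 nm reference). Viability normalized to untreated and 0.1% Triton-X wells. Triplicates; sigmoidal fit gives the 50% viability concentration.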

[8] = tested on: Acinetobacter baumannii; test: Antibacterial activity against Acinetobacter baumannii MTCC 1425 after 24 hrs by tecan plate reader analysis; type: functional; conditions: MTCC 1425, 24 h; summary of the method: as §1
[9] = tested on: Staphylococcus aureus; test: Antibacterial activity against vancomycin-resistant Staphylococcus aureus clinical isolate 4 after 24 hrs by tecan plate reader analysis; type: functional; conditions: clinical isolate 4, 24 h; summary of the method: as §2
[10] = Ratio of EC50 for dog MDCK cells to MIC for vancomycin-resistant Staphylococcus aureus clinical isolate 1; type: toxicity
[11] = tested on: Staphylococcus aureus; test: Induction of membrane depolarization in Staphylococcus aureus ATCC 33591 assessed as increase in fluorescence intensity measured upto 28 mins by DiSC3 staining based fluorescence spectroscopic technique; type: functional, organism-based
Summary of the method: (§4)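 Mid-log MRSA washed in 5 mM HEPES pH 7.4 and resuspended in 1:1:1 HEPES (5 mM), glucose (5 mM) and KCl (100 mM). Loaded with DiSC3(5) at 2 µM final, 30 min in the dark. Baseline fluorescence (ex 622/em 670 nm) read 4 min, compound added, monitored to 28 min. Water control; triplicates averaged.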

[12] = tested on: Staphylococcus aureus; test: Induction of membrane depolarization in Staphylococcus aureus R3545 assessed as increase in fluorescence intensity measured upto 28 mins by DiSC3 staining based fluorescence spectroscopic technique; type: functional, organism-based; summary of the method: as §4
[13] = tested on: Staphylococcus aureus; test: Bactericidal activity against planktonic phase of methicillin-resistant Staphylococcus aureus ATCC 33591 assessed as log reduction in bacterial colony forming units at 16 ug/ml incubated for 2 hrs followed by plating on agar plate for 24 hrs by time-kill kinetic assay; type: functional
Summary of the method: (§5)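 Time-kill: 6 h mid-log culture diluted to 10⁵ CFU/mL in MHB, incubated at 37 °C with compound at […]; 0.9% saline control. Aliquots at 1, 2, 4, 6, 8 and 12 h ten-fold diluted in saline, plated on NB agar 24 h at 37 °C; colonies counted, log scale.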

[14] = tested on: Staphylococcus aureus; test: Induction of membrane permeabilization in Staphylococcus aureus ATCC 33591 assessed as increase in fluorescence intensity measured upto 28 mins by propidium iodide staining based fluorescence spectroscopic technique; type: functional, organism-based
Summary of the method: (§6)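 Mid-log MRSA washed in 5 mM HEPES and resuspended in 1:1 HEPES (5 mM) and glucose (5 mM). Propidium iodide added at 10 µM final. Baseline fluorescence (ex 535/em 617 nm) read 4 min, compound in water added, read to 28 min. Water control; triplicates averaged.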

[15] = tested on: Staphylococcus aureus; test: Bactericidal activity against planktonic phase of methicillin-resistant Staphylococcus aureus ATCC 33591 assessed as bacterial killing at 32 ug/ml incubated for 1 hr followed by plating on agar plate for 24 hrs by time-kill kinetic assay relative to control; type: functional; summary of the method: as §5
[16] = tested on: Staphylococcus aureus; test: Antibacterial activity against methicillin-resistant Staphylococcus aureus R3890 clinical isolate after 24 hrs by tecan plate reader analysis; type: functional; conditions: R3890, 24 h; summary of the method: as §2
[17] = tested on: MDCK; test: Cytotoxicity against dog MDCK cells after 24 hrs by alamar blue assay; type: cell-based; conditions: Canis lupus familiaris; summary of the method: as §3
[18] = tested on: Staphylococcus aureus; test: Antibacterial activity against vancomycin-resistant Staphylococcus aureus clinical isolate 1 after 24 hrs by tecan plate reader analysis; type: functional; conditions: clinical isolate 1, 24 h; summary of the method: as §2
[19] = tested on: Staphylococcus aureus; test: Antibacterial activity against methicillin-resistant Staphylococcus aureus ATCC 33591 after 24 hrs by tecan plate reader analysis; type: functional; conditions: ATCC 33591, 24 h; summary of the method: as §2
[20] = tested on: Staphylococcus aureus; test: Bactericidal activity against planktonic phase of methicillin-resistant Staphylococcus aureus R3545 assessed as log reduction in bacterial colony forming units at 16 ug/ml incubated for 4 hrs followed by plating on agar plate for 24 hrs by time-kill kinetic assay; type: functional; summary of the method: as §5
[21] = tested on: Staphylococcus aureus; test: Antibacterial activity against methicillin-resistant Staphylococcus aureus R3889 clinical isolate after 24 hrs by tecan plate reader analysis; type: functional; conditions: R3889, 24 h; summary of the method: as §2
[22] = tested on: Escherichia coli; test: Antibacterial activity against Escherichia coli MTCC 443 after 24 hrs by tecan plate reader analysis; type: functional; conditions: MTCC 443, 24 h; summary of the method: as §1
[23] = tested on: Staphylococcus aureus; test: Induction of membrane permeabilization in Staphylococcus aureus R3545 assessed as increase in fluorescence intensity measured upto 28 mins by propidium iodide staining based fluorescence spectroscopic technique; type: functional, organism-based; summary of the method: as §6
[24] = tested on: Staphylococcus aureus; test: Bactericidal activity against planktonic phase of methicillin-resistant Staphylococcus aureus R3545 assessed as bacterial killing at 32 ug/ml incubated for 1 hr followed by plating on agar plate for 24 hrs by time-kill kinetic assay relative to control; type: functional; summary of the method: as §5
[25] = Ratio of EC50 for human A549 cells to MIC for vancomycin-resistant Staphylococcus aureus clinical isolate 1; type: toxicity
[26] = tested on: Pseudomonas aeruginosa; test: Antibacterial activity against Pseudomonas aeruginosa MTCC 424 after 24 hrs by tecan plate reader analysis; type: functional; conditions: MTCC 424, 24 h; summary of the method: as §1

SMILES: CCCCCCCCNC(=O)C[N+](C)(CCO)CCCCCC[N+](C)(CCO)CC(=O)NCCCCCCCC.[Br-].[Br-] (stereo unspecified)
- selectivity ratio [1]: 222
- selectivity ratio [2]: 22
- MIC [3]: 32 µg/mL
- MIC [4]: 1 to 2 µg/mL
- HC50 at 1 h [5]: 222 µg/mL
- selectivity ratio [6]: 22
- EC50 [7]: 44 µg/mL
- MIC [8]: 16 µg/mL
- MIC [9]: 2 µg/mL
- selectivity ratio [10]: 22
- Activity [11]: Dose-dependent effect
- Activity [12]: Dose-dependent effect
- Activity [13]: 5.4 log10CFU/ml
- Activity [14]: Dose-dependent effect
- Activity [15]: 100%
- MIC [16]: 4 µg/mL
- EC50 [17]: 45 µg/mL
- MIC [18]: 2 µg/mL
- MIC [19]: 1 to 2 µg/mL
- Activity [20]: 5.6 log10CFU/ml
- MIC [21]: 1 µg/mL
- MIC [22]: 4 to 8 µg/mL
- Activity [23]: Dose-dependent effect
- Activity [24]: 100%
- selectivity ratio [25]: 22
- MIC [26]: 16 µg/mL
